According to ChEMBL document CHEMBL2384906, “Biological activity, design, synthesis and structure activity relationship of some novel derivatives of curcumin containing sulfonamides” (Eur J Med Chem, 2013):
In brackets after ≈: the same amount, converted by molar mass. Activity calls are given as the source filed them. The calls are words filed in the database; no cut-off is given here.

How the values were obtained:
HeLa = assay: Cytotoxicity against human HeLa cells after 24 hrs by MTT assay; type: functional, cell-based
In short: (§1)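 The MTT assay seeded 5 × 10⁴ cells per well and grew them 24 h in RPMI 1640 with compound at 2.5–200 µM. Medium without cells was the blank and adriamycin the positive control. MTT was added for 4 h at 37 °C, formazan was solubilised, and absorbance was read at 570 nm. IC50 is the concentration that cuts viability 50% against untreated cells.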

Aspergillus niger [1] = assay: Antifungal activity against Aspergillus niger MTCC 1108 assessed as zone of inhibition at 80 uM after 48 hrs by disc diffusion method; type: functional; conditions: MTCC 1108, 48 h, read-out: IZ
In short: (§2)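 Spores from 4-day potato dextrose agar cultures, suspended in sterile water at 1.5 × 10⁵ CFU/mL. 0.2 mL was spread on potato dextrose agar. 5 mm filter-paper discs soaked with test compound were laid on the lawn. Incubation was 48 h at 28 °C, then the inhibition zone was measured in mm. Fluconazole was the positive control and acetone the negative control.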

Trichoderma viride [2] = assay: Antifungal activity against Trichoderma viride MTCC 1107 assessed as zone of inhibition at 80 uM after 48 hrs by disc diffusion method; type: functional; conditions: MTCC 1107, 48 h, read-out: IZ; in short: as §2
Aspergillus flavus [3] = assay: Antifungal activity against Aspergillus flavus MTCC 1021 assessed as zone of inhibition at 20 uM after 48 hrs by disc diffusion method; type: functional; in short: as §2
Escherichia coli [4] = assay: Antimicrobial activity against Escherichia coli ATCC 35218 after 24 hrs by broth micro serial dilution method; type: functional; conditions: ATCC 35218, 24 h
In short: (§3)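 This was broth microdilution in autoclaved Mueller-Hinton broth. 150 µL of compound per well was serially diluted […], and 50 µL of test organism was added. Plates were incubated 24 h at 37 °C and optical density was read.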

Bacillus cereus [5] = assay: Antimicrobial activity against Bacillus cereus MTCC 7350 after 24 hrs by broth micro serial dilution method; type: functional; in short: as §3
Salmonella typhi [6] = assay: Antimicrobial activity against Salmonella typhi ATCC 23564 assessed as diameter of inhibition zone at 80 uM after 24 hrs by Kirby -Baur disc diffusion method; type: functional, Salmonella enterica subsp. enterica serovar Typhi
Pseudomonas aeruginosa [7] = assay: Antimicrobial activity against Pseudomonas aeruginosa ATCC 15499 assessed as diameter of inhibition zone at 40 uM after 24 hrs by Kirby -Baur disc diffusion method; type: functional
In short: (§4)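 Kirby-Bauer disc diffusion was used. Acetone stocks (160 µM) were serially doubled down to 80, 40 and 20 µM. 4 µL of each went onto 5 mm sterile paper discs, which were dried 30 min at 50 °C. Inoculum was 1.5 × 10⁸ CFU/mL diluted to 3 × 10² CFU/mL, and 50 µL was spread on Mueller-Hinton agar. After 24 h at 37 °C the inhibition-zone diameter was measured. Ciprofloxacin served as positive control.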

Curvularia lunata [8] = assay: Antifungal activity against Curvularia lunata MTCC 581 after 48 hrs; type: functional; conditions: MTCC 581, 48 h
Trichoderma viride [9] = assay: Antifungal activity against Trichoderma viride MTCC 1107 after 48 hrs; type: functional; conditions: MTCC 1107, 48 h
Escherichia coli [10] = assay: Antimicrobial activity against Escherichia coli ATCC 35218 assessed as diameter of inhibition zone at 80 uM after 24 hrs by Kirby -Baur disc diffusion method; type: functional; in short: as §4
Staphylococcus aureus [11] = assay: Antimicrobial activity against Staphylococcus aureus ATCC 11632 after 24 hrs by broth micro serial dilution method; type: functional; in short: as §3
Aspergillus niger [12] = assay: Antifungal activity against Aspergillus niger MTCC 1108 assessed as zone of inhibition at 40 uM after 48 hrs by disc diffusion method; type: functional; in short: as §2
HepG2 = assay: Cytotoxicity against human HepG2 cells after 24 hrs by MTT assay; type: functional, cell-based; in short: as §1
Bacillus cereus [13] = assay: Antimicrobial activity against Bacillus cereus MTCC 7350 assessed as diameter of inhibition zone at 80 uM after 24 hrs by Kirby -Baur disc diffusion method; type: functional; in short: as §4
Pseudomonas aeruginosa [14] = assay: Antimicrobial activity against Pseudomonas aeruginosa ATCC 15499 assessed as diameter of inhibition zone at 20 uM after 24 hrs by Kirby -Baur disc diffusion method; type: functional; in short: as §4
Aspergillus niger [15] = assay: Antifungal activity against Aspergillus niger MTCC 1108 assessed as zone of inhibition at 20 uM after 48 hrs by disc diffusion method; type: functional; in short: as §2
Aspergillus niger [16] = assay: Antifungal activity against Aspergillus niger MTCC 1108 after 48 hrs; type: functional; conditions: MTCC 1108, 48 h
Escherichia coli [17] = assay: Antimicrobial activity against Escherichia coli ATCC 35218 assessed as diameter of inhibition zone at 40 uM after 24 hrs by Kirby -Baur disc diffusion method; type: functional; conditions: ATCC 35218, 24 h, read-out: DIZ; in short: as §4
Pseudomonas aeruginosa [18] = assay: Antimicrobial activity against Pseudomonas aeruginosa ATCC 15499 after 24 hrs by broth micro serial dilution method; type: functional; conditions: ATCC 15499, 24 h; in short: as §3
Escherichia coli [19] = assay: Antimicrobial activity against Escherichia coli ATCC 35218 assessed as diameter of inhibition zone at 20 uM after 24 hrs by Kirby -Baur disc diffusion method; type: functional; in short: as §4
Staphylococcus aureus [20] = assay: Antimicrobial activity against Staphylococcus aureus ATCC 11632 assessed as diameter of inhibition zone at 80 uM after 24 hrs by Kirby -Baur disc diffusion method; type: functional; in short: as §4
Salmonella typhi [21] = assay: Antimicrobial activity against Salmonella typhi ATCC 23564 assessed as diameter of inhibition zone at 20 uM after 24 hrs by Kirby -Baur disc diffusion method; type: functional; conditions: Salmonella enterica subsp. enterica serovar Typhi
Aspergillus flavus [22] = assay: Antifungal activity against Aspergillus flavus MTCC 1021 after 48 hrs; type: functional; conditions: MTCC 1021, 48 h
Pseudomonas aeruginosa [23] = assay: Antimicrobial activity against Pseudomonas aeruginosa ATCC 15499 assessed as diameter of inhibition zone at 80 uM after 24 hrs by Kirby -Baur disc diffusion method; type: functional; in short: as §4
Aspergillus flavus [24] = assay: Antifungal activity against Aspergillus flavus MTCC 1021 assessed as zone of inhibition at 40 uM after 48 hrs by disc diffusion method; type: functional; conditions: MTCC 1021, 48 h, read-out: IZ; in short: as §2
Curvularia lunata [25] = assay: Antifungal activity against Curvularia lunata MTCC 581 assessed as zone of inhibition at 80 uM after 48 hrs by disc diffusion method; type: functional; conditions: MTCC 581, 48 h, read-out: IZ; in short: as §2
Salmonella typhi [26] = assay: Antimicrobial activity against Salmonella typhi ATCC 23564 assessed as diameter of inhibition zone at 40 uM after 24 hrs by Kirby -Baur disc diffusion method; type: functional, Salmonella enterica subsp. enterica serovar Typhi; conditions: Salmonella enterica, ATCC 23564, 24 h; read-out: DIZ
Curvularia lunata [27] = assay: Antifungal activity against Curvularia lunata MTCC 581 assessed as zone of inhibition at 40 uM after 48 hrs by disc diffusion method; type: functional; conditions: MTCC 581, 48 h, read-out: IZ; in short: as §2
Trichoderma viride [28] = assay: Antifungal activity against Trichoderma viride MTCC 1107 assessed as zone of inhibition at 20 uM after 48 hrs by disc diffusion method; type: functional; in short: as §2
Trichoderma viride [29] = assay: Antifungal activity against Trichoderma viride MTCC 1107 assessed as zone of inhibition at 40 uM after 48 hrs by disc diffusion method; type: functional; conditions: MTCC 1107, 48 h, read-out: IZ; in short: as §2
QG-56 = assay: Cytotoxicity against human QG56 cells after 24 hrs by MTT assay; type: functional, cell-based; in short: as §1
Salmonella typhi [30] = assay: Antimicrobial activity against Salmonella typhi ATCC 23564 after 24 hrs by broth micro serial dilution method; type: functional, Salmonella enterica subsp. enterica serovar Typhi
Aspergillus flavus [31] = assay: Antifungal activity against Aspergillus flavus MTCC 1021 assessed as zone of inhibition at 80 uM after 48 hrs by disc diffusion method; type: functional; conditions: MTCC 1021, 48 h, read-out: IZ; in short: as §2
HCT-116 = assay: Cytotoxicity against human HCT116 cells after 24 hrs by MTT assay; type: functional, cell-based; in short: as §1
Mus musculus = assay: Antiinflammatory activity in mouse assessed as inhibition of carrageenan-induced increase in paw volume at 200 mg/kg administered 1 hr prior to carrageenan challenge measured after 3 hrs relative to control; type: functional
In short: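 Mice were fasted 2 h and placed in groups of five. Controls received saline i.p. Phenylbutazone was given at 100 mg/kg i.p., curcumin at 200 mg/kg i.p., and derivatives at 200 mg/kg. After 1 h, 0.1 mL of 1% carrageenan in saline was injected subplantar into the right hind paw. Paw volume was followed by plethysmometer for 3 h, and % inhibition was calculated as (Vc − Vt)/Vc × 100.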

Curvularia lunata [32] = assay: Antifungal activity against Curvularia lunata MTCC 581 assessed as zone of inhibition at 20 uM after 48 hrs by disc diffusion method; type: functional; in short: as §2
[33] = Salmonella enterica subsp. enterica serovar Typhi

| SMILES | IC50 (HeLa) [µM] | zone of inhibition at 80 µM (Aspergillus niger [1]) [mm] | zone of inhibition at 80 µM (Trichoderma viride [2]) [mm] | MIC (Escherichia coli [4]) [µM] | MIC (Bacillus cereus [5]) | MIC (Curvularia lunata [8]) [µM] | MIC (Trichoderma viride [9]) [µM] | MIC (Staphylococcus aureus [11]) | IC50 (HepG2) | diameter of the inhibition zone (DIZ) (Bacillus cereus [13]) | MIC (Aspergillus niger [16]) [µM] | MIC (Pseudomonas aeruginosa [18]) [µM] | diameter of the inhibition zone (DIZ) (Staphylococcus aureus [20]) | MIC (Aspergillus flavus [22]) [µM] | zone of inhibition at 40 µM (Aspergillus flavus [24]) [mm] | zone of inhibition at 80 µM (Curvularia lunata [25]) [mm] | zone of inhibition at 40 µM (Curvularia lunata [27]) [mm] | zone of inhibition at 40 µM (Trichoderma viride [29]) [mm] | IC50 (QG-56) | zone of inhibition at 80 µM (Aspergillus flavus [31]) [mm] | also measured |
| --- | --- | --- | --- | --- | --- | --- | --- | --- | --- | --- | --- | --- | --- | --- | --- | --- | --- | --- | --- | --- | --- |
| COc1cc(/C=C/C(=O)C(/N=N/c2ccc(S(N)(=O)=O)cc2)=C(O)/C=C/c2ccc(O)c(OC)c2)ccc1O | > 100 | 10 | 11 | > 80 | inactive | > 80 | > 80 | inactive | Not Active | inactive | > 80 | > 80 | inactive | > 80 | 9 | 11 | 10 | 10 | Not Active | 11 | inhibition zone (IZ) (Aspergillus flavus [3]): inactive; zone of inhibition at 80 µM (Salmonella typhi [6]; Salmonella enterica, ATCC 23564, 24 h, read-out: DIZ): 11 mm; diameter of the inhibition zone (DIZ) (Pseudomonas aeruginosa [7]): inactive; zone of inhibition at 80 µM (Escherichia coli [10]; ATCC 35218, 24 h, read-out: DIZ): 12 mm; inhibition zone (IZ) (Aspergillus niger [12]): inactive; diameter of the inhibition zone (DIZ) (Pseudomonas aeruginosa [14]): inactive; inhibition zone (IZ) (Aspergillus niger [15]): inactive; zone of inhibition at 40 µM (Escherichia coli [17]): 9 mm; diameter of the inhibition zone (DIZ) (Escherichia coli [19]): inactive; diameter of the inhibition zone (DIZ) (Salmonella typhi [21]): inactive; zone of inhibition at 80 µM (Pseudomonas aeruginosa [23]; ATCC 15499, 24 h, read-out: DIZ): 9 mm; zone of inhibition at 40 µM (Salmonella typhi [26]): 9 mm; inhibition zone (IZ) (Trichoderma viride [28]): inactive; MIC (Salmonella typhi [30]; Salmonella enterica, ATCC 23564, 24 h): > 80 µM; IC50 (HCT-116): Not Active; inhibition in vivo at 200 mg/kg (Mus musculus): 16.1%; inhibition zone (IZ) (Curvularia lunata [32]): inactive |
| COc1cc(/C=C/C(=O)C(/N=N/c2ccc(S(=O)(=O)Nc3ccccn3)cc2)=C(O)/C=C/c2ccc(O)c(OC)c2)ccc1O | 100 | 14 | 17 | > 80 | inactive | 40 (≈ 25.1 µg/mL) | 40 (≈ 25.1 µg/mL) | inactive | Not Active | inactive | 40 (≈ 25.1 µg/mL) | > 80 | inactive | 40 (≈ 25.1 µg/mL) | 12 | 17 | 13 | 13 | Not Active | 13 | zone of inhibition at 20 µM (Aspergillus flavus [3]; MTCC 1021, 48 h, read-out: IZ): 9 mm; diameter of the inhibition zone (DIZ) (Salmonella typhi [6]; [33]): inactive; diameter of the inhibition zone (DIZ) (Escherichia coli [10]): inactive; zone of inhibition at 40 µM (Aspergillus niger [12]; MTCC 1108, 48 h, read-out: IZ): 11 mm; zone of inhibition at 20 µM (Aspergillus niger [15]; MTCC 1108, 48 h, read-out: IZ): 9 mm; diameter of the inhibition zone (DIZ) (Pseudomonas aeruginosa [23]): inactive; zone of inhibition at 20 µM (Trichoderma viride [28]; MTCC 1107, 48 h, read-out: IZ): 10 mm; MIC (Salmonella typhi [30]; [33]): inactive; IC50 (HCT-116): Not Active; inhibition in vivo at 200 mg/kg (Mus musculus): 9.6%; zone of inhibition at 20 µM (Curvularia lunata [32]; MTCC 581, 48 h, read-out: IZ): 10 mm |
